Experimental findings from ChEMBL document CHEMBL1135629, “The effect of exchanging various substituents at the 2-position of 2-methoxyestradiol on cytotoxicity in human cancer cell cultures and inhibition of tubulin polymerization” (J Med Chem, 2002) are described below.

The target of one assay is Tubulin (Bos taurus, UniProt Q6B856+Q862L2+Q862F3). Briefly: Inhibition of tubulin polymerization measured at 12 uM tubulin concentration. It is filed as protein assay. The method in brief: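 Bovine brain tubulin, electrophoretically homogeneous, at 1.2 mg/mL (12 μM), preincubated at 26 °C with varying compound concentrations (up to 40 μM), then chilled on ice before GTP was added. Polymerization at 26 °C followed by turbidity at 350 nm, with extent read at 20 min. IC50 determined graphically from at least two independent assays.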

The species named for assay [1] is Homo sapiens. Briefly: Cytotoxicity against the cancer cell lines breast MDA-MB-435. Type of assay: functional. The method in brief:
(§1)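 Human tumor cell line panel (about 55 lines) exposed to compound across 10^-4 to 10^-8 M. GI50 is the concentration giving 50% growth inhibition; values outside the range are set to the range limits.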

The species named for assay [2] is Homo sapiens. Briefly: Cytotoxicity against the cancer cell lines colon HCT116. It is filed as functional. The method in brief: as §1
Assay [3] is filed under the species Homo sapiens. Briefly: Cytotoxicity against the cancer cell lines renal SN12C. Type of assay: functional. Summed up:
as §1

The species named for assay [4] is Homo sapiens. As to the kind of experiment: Cytotoxicity against the cancer cell lines melanoma UACC-62. Type of assay: functional. The method in brief: as §1
Assay [5] is filed under the species Homo sapiens. As to the kind of experiment: Cytotoxicity against the cancer cell lines CNS SF-539. It is filed as functional. The method in brief:
as §1

Assay [6] is filed under the species Homo sapiens. As to the kind of experiment: Cytotoxicity against the cancer cell lines ovarian OVCAR-3. Type of assay: functional. The method in brief: as §1
The species named for assay [7] is Homo sapiens. As to the kind of experiment: Cytotoxicity against the cancer cell lines lung HOP-62. Type of assay: functional. The method in brief: as §1
The species named for assay [8] is Homo sapiens. Briefly: Cytotoxicity against the cancer cell lines prostate DU-145. It is filed as functional. Summed up:
as §1

A word on the IC50: it is the point on the concentration scale where inhibition reaches its midpoint. A lower IC50 goes with inhibition by little substance. In general, GI50 refers to the concentration that inhibits growth by half. A low value points to greater sensitivity of the cells. `C[C@]12CC[C@@H]3c4cc(C#Cc5ccccc5)c(O)cc4CC[C@H]3[C@@H]1CC[C@@H]2O`: at Tubulin, the IC50 was greater than 40 µM. For the same compound, the GI50 in the assay filed under Homo sapiens [1] was 16 µM; in the assay filed under Homo sapiens [2] it was 14 µM; in the assay listed under Homo sapiens [3] it was 11 µM; in the assay listed under Homo sapiens [4], 12 µM; in the assay filed under Homo sapiens [5] it was 16 µM; in the assay listed under Homo sapiens [6] it was 14 µM. Also, the GI50 was 14 µM in the assay filed under Homo sapiens [7] and 16 µM in the assay listed under Homo sapiens [8].
For `C[C@]12CC[C@@H]3c4cc(OCCO)c(O)cc4CC[C@H]3[C@@H]1CC[C@@H]2O`, at Tubulin, the IC50 is 9.6 µM. The GI50 in the assay filed under Homo sapiens [1] turned out to be 16 µM; in the assay listed under Homo sapiens [2] it was 15 µM; in the assay listed under Homo sapiens [3], 19 µM; in the assay filed under Homo sapiens [4], 13 µM; in the assay listed under Homo sapiens [5] it was 11 µM; in the assay filed under Homo sapiens [6], 8.7 µM. Further, the GI50 came out at 18 µM in the assay filed under Homo sapiens [7] and 16 µM in the assay filed under Homo sapiens [8].
As to `COc1cc2c(cc1O)CC[C@@H]1[C@@H]2CC[C@]2(C)[C@@H](O)CC[C@@H]12` [2-METHOXYESTRADIOL], at Tubulin, the 50% inhibitory concentration (IC50) was found to be 4.7 µM. Further, the 50% growth inhibitory concentration (GI50) turned out to be 0.08 µM in the assay filed under Homo sapiens [1]; 0.47 µM in the assay filed under Homo sapiens [2]; 0.95 µM in the assay filed under Homo sapiens [3]; 0.36 µM in the assay filed under Homo sapiens [4]; 0.32 µM in the assay listed under Homo sapiens [5]; 0.21 µM in the assay listed under Homo sapiens [6]. The GI50 in the assay filed under Homo sapiens [7] is 0.7 µM; in the assay listed under Homo sapiens [8], 1.8 µM.
Consider `C[C@]12CC[C@@H]3c4cc(C#N)c(O)cc4CC[C@H]3[C@@H]1CC[C@@H]2O`, for which the half-maximal inhibitory concentration (IC50) against Tubulin is greater than 40 µM. In addition, the GI50 in the assay filed under Homo sapiens [1] was greater than 100 µM; in the assay listed under Homo sapiens [2] it was greater than 100 µM; in the assay filed under Homo sapiens [3] it was 48 µM; in the assay filed under Homo sapiens [4] it was 6.1 µM; in the assay filed under Homo sapiens [5], greater than 100 µM; in the assay filed under Homo sapiens [6], greater than 100 µM. Moreover, the GI50 in the assay filed under Homo sapiens [7] came to 56 µM; in the assay filed under Homo sapiens [8], 34 µM.
Turning to `COc1cc(/C=C/c2cc3c(cc2O)CC[C@@H]2[C@@H]3CC[C@]3(C)[C@@H](O)CC[C@@H]23)cc(OC)c1OC`, the concentration for half-maximal inhibition (IC50) against Tubulin was greater than 40 µM. Also, the GI50 in the assay filed under Homo sapiens [1] is 4.4 µM; in the assay listed under Homo sapiens [2], 3.2 µM; in the assay listed under Homo sapiens [3], 2.4 µM; in the assay filed under Homo sapiens [4] it was 2.7 µM; in the assay filed under Homo sapiens [5], 2 µM; in the assay filed under Homo sapiens [6], 3.2 µM. Further, the 50% growth inhibitory concentration (GI50) in the assay filed under Homo sapiens [7] came to 3.6 µM; in the assay filed under Homo sapiens [8], 2.8 µM.
As for `C[C@]12CC[C@@H]3c4cc(/C=C/CO)c(O)cc4CC[C@H]3[C@@H]1CC[C@@H]2O`, the half-inhibitory concentration (IC50) on Tubulin is 6.3 µM. In addition, the 50% growth inhibitory concentration (GI50) amounted to 0.052 µM in the assay filed under Homo sapiens [1]; 0.47 µM in the assay filed under Homo sapiens [2]; 6.2 µM in the assay listed under Homo sapiens [3]; 0.47 µM in the assay filed under Homo sapiens [4]; 0.25 µM in the assay listed under Homo sapiens [5]; 5.3 µM in the assay filed under Homo sapiens [6]. Further, the GI50 in the assay listed under Homo sapiens [7] was determined as 5.5 µM; in the assay filed under Homo sapiens [8], 0.9 µM.
Turning to `CC#Cc1cc2c(cc1O)CC[C@@H]1[C@@H]2CC[C@]2(C)[C@@H](O)CC[C@@H]12`, the 50% inhibitory concentration (IC50) against Tubulin is 4.9 µM. The 50% growth inhibitory concentration (GI50) in the assay listed under Homo sapiens [1] was determined as 0.13 µM; in the assay filed under Homo sapiens [2], 0.48 µM; in the assay listed under Homo sapiens [3] it was 6.9 µM; in the assay filed under Homo sapiens [4] it was 0.5 µM; in the assay listed under Homo sapiens [5], 0.95 µM; in the assay filed under Homo sapiens [6] it was 0.34 µM. For the same compound, the GI50 was determined as 1.7 µM in the assay listed under Homo sapiens [7] and 3.6 µM in the assay filed under Homo sapiens [8].
Turning to `CN(C)CC/N=C/c1cc2c(cc1O)CC[C@@H]1[C@@H]2CC[C@]2(C)[C@@H](O)CC[C@@H]12`, the IC50 at Tubulin is greater than 40 µM. Moreover, the 50% growth inhibitory concentration (GI50) in the assay listed under Homo sapiens [1] stood at 19 µM; in the assay listed under Homo sapiens [2], 15 µM; in the assay filed under Homo sapiens [3], 22 µM; in the assay filed under Homo sapiens [4] it was 17 µM; in the assay filed under Homo sapiens [5], 22 µM; in the assay filed under Homo sapiens [6], 21 µM. For the same compound, the results for the 50% growth inhibitory concentration (GI50) in the assay listed under Homo sapiens [7] and in the assay listed under Homo sapiens [8] were 19 µM and 22 µM, respectively.
As to `C[C@]12CC[C@@H]3c4cc(/C=N/CCO)c(O)cc4CC[C@H]3[C@@H]1CC[C@@H]2O`, the half-maximal inhibitory concentration (IC50) against Tubulin was greater than 40 µM. Besides, the GI50 in the assay filed under Homo sapiens [1] came out at 17 µM; in the assay listed under Homo sapiens [2] it was 11 µM; in the assay listed under Homo sapiens [3], 18 µM; in the assay filed under Homo sapiens [4], 16 µM; in the assay listed under Homo sapiens [5] it was 13 µM; in the assay listed under Homo sapiens [6], 19 µM. Further, the GI50 in the assay filed under Homo sapiens [7] stood at 23 µM; in the assay filed under Homo sapiens [8], 20 µM.
At Tubulin, `C#Cc1cc2c(cc1O)CC[C@@H]1[C@@H]2CC[C@]2(C)[C@@H](O)CC[C@@H]12` returned an IC50 of 13 µM. Also, the 50% growth inhibitory concentration (GI50) was 2.2 µM in the assay filed under Homo sapiens [1]; 3.9 µM in the assay filed under Homo sapiens [2]; 6.4 µM in the assay filed under Homo sapiens [3]; 4.8 µM in the assay filed under Homo sapiens [4]; 2.3 µM in the assay filed under Homo sapiens [5]; 3.8 µM in the assay listed under Homo sapiens [6]. Also, the values for the GI50 in the assay listed under Homo sapiens [7] and in the assay listed under Homo sapiens [8] were 6.2 µM and 10 µM, respectively.
